Assay results published in ChEMBL document CHEMBL5696442, “Discovery of type II inhibitors of TGFβ-activated kinase 1 (TAK1) and mitogen-activated protein kinase kinase kinase kinase 2 (MAP4K2)” (J Med Chem, 2015).

Tests used:
Assay type in all cases: cell-based
[1] = molecular target: Tyrosine-protein kinase ABL2 (Homo sapiens, UniProt P42684); assay: Inhibition of ARG ACT labeling site in human A-375 cells at 5 uM by KiNativ Profiling analysis relative to control
Procedure, shortened: (§1)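 Intact A375 melanoma cells were treated with compound at 5 or 0.5 μM, then lysed. Lysate kinases were labeled with a lysine-reactive ATP or ADP-biotin probe (KiNativ). Inhibition is read as protection of each kinase labeling site from probe labeling.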

[2] = molecular target: 5'-AMP-activated protein kinase catalytic subunit alpha-1 (Homo sapiens) (UniProt Q13131); assay: Inhibition of AMPKa1 ATP Loop labeling site in human A-375 cells at 0.05 uM by KiNativ Profiling analysis relative to control
Chain of 5'-AMP-activated protein kinase catalytic subunit alpha-1 (Homo sapiens) (Q13131 whole entry, looked up): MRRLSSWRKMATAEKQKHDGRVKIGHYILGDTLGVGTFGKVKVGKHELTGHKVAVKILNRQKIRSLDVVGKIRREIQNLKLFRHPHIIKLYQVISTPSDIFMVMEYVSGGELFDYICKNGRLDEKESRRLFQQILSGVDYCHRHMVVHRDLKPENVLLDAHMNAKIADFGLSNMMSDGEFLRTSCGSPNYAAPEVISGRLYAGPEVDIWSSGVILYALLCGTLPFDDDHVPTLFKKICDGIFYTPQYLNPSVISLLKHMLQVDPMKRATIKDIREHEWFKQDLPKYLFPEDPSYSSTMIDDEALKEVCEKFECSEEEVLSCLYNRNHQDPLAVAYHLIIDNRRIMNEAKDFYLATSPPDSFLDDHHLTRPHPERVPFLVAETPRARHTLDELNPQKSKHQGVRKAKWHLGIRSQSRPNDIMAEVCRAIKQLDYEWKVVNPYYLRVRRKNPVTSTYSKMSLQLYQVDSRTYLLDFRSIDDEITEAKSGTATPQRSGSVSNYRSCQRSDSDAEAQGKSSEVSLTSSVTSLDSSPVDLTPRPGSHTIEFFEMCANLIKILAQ

[3] = molecular target: Calcium/calmodulin-dependent protein kinase kinase 2 (Homo sapiens) (UniProt Q96RR4); assay: Inhibition of CaMKK2 Lys2 labeling site in human A-375 cells at 5 uM by KiNativ Profiling analysis relative to control
Procedure, shortened: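 Live A375 melanoma cells were treated with compound at 5 or 0.5 μM. The cells were then lysed, and the lysates were labeled with a lysine-reactive ATP or ADP-biotin acyl probe (KiNativ). Inhibition is the compound's protection of each kinase labeling-site peptide from probe labeling, relative to untreated control.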

[4] = molecular target: Epidermal growth factor receptor (Homo sapiens) (UniProt P00533); assay: Inhibition of EGFR Lys1 labeling site in human A-375 cells at 0.5 uM by KiNativ Profiling analysis relative to control
Chain of Epidermal growth factor receptor (Homo sapiens) (P00533 whole entry): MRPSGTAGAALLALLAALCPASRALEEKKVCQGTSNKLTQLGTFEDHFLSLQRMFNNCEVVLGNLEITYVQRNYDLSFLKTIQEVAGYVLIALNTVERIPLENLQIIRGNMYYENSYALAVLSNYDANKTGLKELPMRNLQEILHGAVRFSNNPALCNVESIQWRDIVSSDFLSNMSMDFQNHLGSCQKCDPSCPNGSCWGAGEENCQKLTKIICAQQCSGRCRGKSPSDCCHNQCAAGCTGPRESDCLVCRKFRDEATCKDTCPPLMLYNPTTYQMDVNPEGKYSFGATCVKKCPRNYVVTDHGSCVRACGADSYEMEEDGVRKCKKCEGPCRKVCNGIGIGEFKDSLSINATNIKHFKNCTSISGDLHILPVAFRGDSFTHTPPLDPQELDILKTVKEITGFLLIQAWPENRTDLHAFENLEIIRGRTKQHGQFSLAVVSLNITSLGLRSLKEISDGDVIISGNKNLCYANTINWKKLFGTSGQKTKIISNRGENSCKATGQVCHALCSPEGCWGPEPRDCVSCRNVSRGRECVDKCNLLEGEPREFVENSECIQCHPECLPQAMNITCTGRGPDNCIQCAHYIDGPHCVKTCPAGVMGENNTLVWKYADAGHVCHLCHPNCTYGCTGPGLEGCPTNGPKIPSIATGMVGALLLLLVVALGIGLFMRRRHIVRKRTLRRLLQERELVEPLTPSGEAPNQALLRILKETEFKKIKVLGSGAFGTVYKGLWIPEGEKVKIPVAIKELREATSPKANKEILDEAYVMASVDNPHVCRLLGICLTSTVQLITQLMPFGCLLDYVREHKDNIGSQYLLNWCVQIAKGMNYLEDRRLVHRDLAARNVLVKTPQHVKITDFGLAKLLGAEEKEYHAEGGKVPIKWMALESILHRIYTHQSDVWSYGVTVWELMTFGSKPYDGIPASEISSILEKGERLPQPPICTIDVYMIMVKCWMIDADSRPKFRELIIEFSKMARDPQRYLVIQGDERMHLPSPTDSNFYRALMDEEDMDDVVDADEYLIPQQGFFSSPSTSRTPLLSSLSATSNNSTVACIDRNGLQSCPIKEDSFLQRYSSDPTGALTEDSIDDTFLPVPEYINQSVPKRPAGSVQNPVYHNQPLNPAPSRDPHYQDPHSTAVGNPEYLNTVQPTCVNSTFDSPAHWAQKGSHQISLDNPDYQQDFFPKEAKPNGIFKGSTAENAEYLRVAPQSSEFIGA
Procedure, shortened: (§2)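 Live A375 melanoma cells were treated with compound at 0.5 or 5 μM, then lysed. Lysates were labeled with a lysine-reactive ATP or ADP-biotin probe. The read-out was protection of each kinase probe-labeling site from labeling, relative to control.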

[5] = molecular target: T1, Serine/threonine-protein kinase Nek9 (Homo sapiens) (UniProt Q8TD19); assay: Inhibition of NEK9 ACT labeling site in human A-375 cells at 0.5 uM by KiNativ Profiling analysis relative to control
T1 sequence (whole entry): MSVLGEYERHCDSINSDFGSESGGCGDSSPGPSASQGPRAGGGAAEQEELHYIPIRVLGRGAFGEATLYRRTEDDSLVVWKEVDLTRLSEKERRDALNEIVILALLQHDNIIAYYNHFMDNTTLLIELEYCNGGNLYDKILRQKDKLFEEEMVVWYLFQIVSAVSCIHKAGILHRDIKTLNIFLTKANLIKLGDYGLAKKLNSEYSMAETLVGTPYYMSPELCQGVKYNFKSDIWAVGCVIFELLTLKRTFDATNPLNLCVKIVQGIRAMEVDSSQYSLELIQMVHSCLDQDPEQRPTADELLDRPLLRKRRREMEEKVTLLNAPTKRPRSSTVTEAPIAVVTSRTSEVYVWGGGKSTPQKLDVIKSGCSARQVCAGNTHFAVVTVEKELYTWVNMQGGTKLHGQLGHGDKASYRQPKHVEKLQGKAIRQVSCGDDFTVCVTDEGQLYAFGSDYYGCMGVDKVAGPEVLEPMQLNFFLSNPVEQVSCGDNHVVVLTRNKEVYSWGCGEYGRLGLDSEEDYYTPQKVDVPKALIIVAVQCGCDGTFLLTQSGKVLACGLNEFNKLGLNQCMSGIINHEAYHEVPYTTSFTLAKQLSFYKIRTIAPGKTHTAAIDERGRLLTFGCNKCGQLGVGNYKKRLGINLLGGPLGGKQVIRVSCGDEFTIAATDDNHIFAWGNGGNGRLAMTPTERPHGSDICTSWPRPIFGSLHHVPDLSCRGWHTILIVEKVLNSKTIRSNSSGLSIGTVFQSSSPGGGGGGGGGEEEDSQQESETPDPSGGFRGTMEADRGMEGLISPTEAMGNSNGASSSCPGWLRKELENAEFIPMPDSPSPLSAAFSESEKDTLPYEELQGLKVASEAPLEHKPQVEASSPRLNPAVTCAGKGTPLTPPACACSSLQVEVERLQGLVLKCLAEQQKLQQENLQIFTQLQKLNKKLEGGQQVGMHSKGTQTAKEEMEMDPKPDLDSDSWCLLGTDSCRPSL

[6] = molecular target: Serine/threonine-protein kinase 26 (Homo sapiens) (UniProt Q9P289); assay: Inhibition of MST4 Lys1 labeling site in human A-375 cells at 5 uM by KiNativ Profiling analysis relative to control
Chain of Serine/threonine-protein kinase 26 (Homo sapiens) (Q9P289 2-416 limits assumed): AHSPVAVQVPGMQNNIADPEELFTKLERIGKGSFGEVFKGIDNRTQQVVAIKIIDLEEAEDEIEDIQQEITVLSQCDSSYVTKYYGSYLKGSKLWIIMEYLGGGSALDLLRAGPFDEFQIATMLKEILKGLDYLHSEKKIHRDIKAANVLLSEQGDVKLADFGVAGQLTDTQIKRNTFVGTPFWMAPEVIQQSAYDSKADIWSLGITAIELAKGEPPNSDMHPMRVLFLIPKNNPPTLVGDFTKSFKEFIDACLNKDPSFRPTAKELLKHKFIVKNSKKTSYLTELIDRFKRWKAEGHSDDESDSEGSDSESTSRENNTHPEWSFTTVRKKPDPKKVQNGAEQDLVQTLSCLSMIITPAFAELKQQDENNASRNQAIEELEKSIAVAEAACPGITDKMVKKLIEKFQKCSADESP

[7] = molecular target: Cyclin-dependent kinase 16 (Homo sapiens) (UniProt Q00536); assay: Inhibition of PCTAIRE1 Lys1 labeling site in human A-375 cells at 5 uM by KiNativ Profiling analysis relative to control
Chain of Cyclin-dependent kinase 16 (Homo sapiens) (Q00536 whole entry): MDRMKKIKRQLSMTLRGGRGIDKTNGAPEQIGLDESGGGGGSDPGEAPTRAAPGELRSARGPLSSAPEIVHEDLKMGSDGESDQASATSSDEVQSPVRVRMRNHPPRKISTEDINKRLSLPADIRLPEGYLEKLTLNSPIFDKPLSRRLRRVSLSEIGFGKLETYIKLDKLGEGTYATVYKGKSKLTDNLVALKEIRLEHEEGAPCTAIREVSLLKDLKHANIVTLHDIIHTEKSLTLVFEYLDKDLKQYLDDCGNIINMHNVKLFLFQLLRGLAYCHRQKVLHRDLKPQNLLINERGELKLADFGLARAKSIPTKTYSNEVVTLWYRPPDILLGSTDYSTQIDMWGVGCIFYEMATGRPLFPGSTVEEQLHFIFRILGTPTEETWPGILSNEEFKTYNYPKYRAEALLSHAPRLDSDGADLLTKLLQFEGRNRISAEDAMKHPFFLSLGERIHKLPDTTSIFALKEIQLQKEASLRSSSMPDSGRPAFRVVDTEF

[8] = molecular target: T2, Aurora kinase A (Homo sapiens) (UniProt O14965); assay: Inhibition of AurA Lys2 labeling site in human A-375 cells at 0.5 uM by KiNativ Profiling analysis relative to control; procedure, shortened: as §1
T2 sequence (whole entry): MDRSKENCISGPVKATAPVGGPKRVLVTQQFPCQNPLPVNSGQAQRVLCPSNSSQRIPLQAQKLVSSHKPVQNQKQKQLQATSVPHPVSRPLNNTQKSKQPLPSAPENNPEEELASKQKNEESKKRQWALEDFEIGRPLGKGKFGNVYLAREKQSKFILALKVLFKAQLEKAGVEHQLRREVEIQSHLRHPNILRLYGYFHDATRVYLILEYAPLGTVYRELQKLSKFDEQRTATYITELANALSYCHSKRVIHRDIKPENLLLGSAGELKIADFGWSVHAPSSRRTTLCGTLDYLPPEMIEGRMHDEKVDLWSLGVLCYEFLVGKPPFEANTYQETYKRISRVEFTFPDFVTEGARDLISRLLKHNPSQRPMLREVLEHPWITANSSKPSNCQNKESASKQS

[9] = molecular target: Serine/threonine-protein kinase WNK1 (Homo sapiens) (UniProt Q9H4A3); assay: Inhibition of Wnk1 ACT labeling site in human A-375 cells at 5 uM by KiNativ Profiling analysis relative to control
[10] = molecular target: T3, Tyrosine-protein kinase Fer (Homo sapiens, UniProt P16591); assay: Inhibition of FER ACT labeling site in human A-375 cells at 5 uM by KiNativ Profiling analysis relative to control
T3 sequence (P16591 whole entry, looked up): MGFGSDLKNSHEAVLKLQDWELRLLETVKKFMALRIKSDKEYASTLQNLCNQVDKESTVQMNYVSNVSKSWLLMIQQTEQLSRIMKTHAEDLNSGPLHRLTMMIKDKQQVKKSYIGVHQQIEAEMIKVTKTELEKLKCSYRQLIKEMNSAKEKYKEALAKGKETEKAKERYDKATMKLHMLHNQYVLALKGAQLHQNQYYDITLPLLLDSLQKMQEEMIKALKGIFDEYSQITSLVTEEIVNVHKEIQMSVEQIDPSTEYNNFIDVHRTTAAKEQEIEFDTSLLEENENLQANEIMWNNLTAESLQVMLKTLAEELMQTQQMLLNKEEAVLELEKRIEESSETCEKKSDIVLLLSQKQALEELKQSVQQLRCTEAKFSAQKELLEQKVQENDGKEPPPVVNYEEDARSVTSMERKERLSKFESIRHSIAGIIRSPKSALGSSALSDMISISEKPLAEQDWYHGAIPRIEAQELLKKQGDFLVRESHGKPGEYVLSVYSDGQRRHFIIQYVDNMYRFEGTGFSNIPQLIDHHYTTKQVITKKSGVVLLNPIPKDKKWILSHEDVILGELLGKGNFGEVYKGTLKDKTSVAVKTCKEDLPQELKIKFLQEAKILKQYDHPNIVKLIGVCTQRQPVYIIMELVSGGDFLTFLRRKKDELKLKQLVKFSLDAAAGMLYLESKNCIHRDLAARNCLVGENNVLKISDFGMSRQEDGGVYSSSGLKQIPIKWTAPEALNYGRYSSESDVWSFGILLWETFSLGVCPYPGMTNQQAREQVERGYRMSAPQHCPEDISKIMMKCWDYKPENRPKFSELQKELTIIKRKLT

[11] = molecular target: Mitogen-activated protein kinase 7 (Homo sapiens) (UniProt Q13164); assay: Inhibition of Erk5 Lys2 labeling site in human A-375 cells at 0.5 uM by KiNativ Profiling analysis relative to control; procedure, shortened: as §2
Chain of Mitogen-activated protein kinase 7 (Homo sapiens) (Q13164 2-816 limits assumed): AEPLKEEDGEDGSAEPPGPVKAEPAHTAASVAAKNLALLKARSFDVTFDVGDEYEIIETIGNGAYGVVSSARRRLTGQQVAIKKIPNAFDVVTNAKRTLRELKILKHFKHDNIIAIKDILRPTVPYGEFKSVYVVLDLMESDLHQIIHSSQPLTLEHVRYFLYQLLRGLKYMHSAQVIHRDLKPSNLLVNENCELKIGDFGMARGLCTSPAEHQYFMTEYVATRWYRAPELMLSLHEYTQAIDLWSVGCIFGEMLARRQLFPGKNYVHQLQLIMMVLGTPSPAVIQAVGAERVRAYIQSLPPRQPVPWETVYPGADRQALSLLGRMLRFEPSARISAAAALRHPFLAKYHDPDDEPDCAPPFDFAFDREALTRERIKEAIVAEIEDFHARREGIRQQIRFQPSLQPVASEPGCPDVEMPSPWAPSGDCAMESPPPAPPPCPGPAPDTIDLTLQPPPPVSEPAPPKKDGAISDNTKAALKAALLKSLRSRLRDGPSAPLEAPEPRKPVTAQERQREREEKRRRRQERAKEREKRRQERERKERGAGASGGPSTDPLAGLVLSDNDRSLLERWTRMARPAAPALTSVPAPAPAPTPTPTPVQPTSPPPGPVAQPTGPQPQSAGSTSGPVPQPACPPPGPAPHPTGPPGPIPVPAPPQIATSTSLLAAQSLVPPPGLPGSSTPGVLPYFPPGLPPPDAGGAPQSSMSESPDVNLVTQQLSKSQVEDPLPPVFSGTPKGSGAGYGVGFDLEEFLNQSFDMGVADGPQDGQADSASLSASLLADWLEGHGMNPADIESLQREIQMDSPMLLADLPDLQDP

[12] = molecular target: DNA-PK/Ku70/Ku85 (Homo sapiens) (UniProt P78527+P12956+P13010); assay: Inhibition of DNAPK ATP labeling site harbouring GHDEREHPFLVKGGEDLR in human A-375 cells at 0.5 uM by KiNativ Profiling analysis relative to control; procedure, shortened: as §2
[13] = molecular target: Serine/threonine-protein kinase mTOR (Homo sapiens) (UniProt P42345); assay: Inhibition of FRAP ATP labeling site in human A-375 cells at 0.5 uM by KiNativ Profiling analysis relative to control; procedure, shortened: as §2
[14] = molecular target: T3, Tyrosine-protein kinase Fer; assay: Inhibition of FER ACT labeling site in human A-375 cells at 0.05 uM by KiNativ Profiling analysis relative to control
[15] = molecular target: Dual specificity mitogen-activated protein kinase kinase 1 (Homo sapiens) (UniProt Q02750); assay: Inhibition of MAP2K1 Lys1 labeling site in human A-375 cells at 0.5 uM by KiNativ Profiling analysis relative to control
Chain of Dual specificity mitogen-activated protein kinase kinase 1 (Homo sapiens) (Q02750 whole entry): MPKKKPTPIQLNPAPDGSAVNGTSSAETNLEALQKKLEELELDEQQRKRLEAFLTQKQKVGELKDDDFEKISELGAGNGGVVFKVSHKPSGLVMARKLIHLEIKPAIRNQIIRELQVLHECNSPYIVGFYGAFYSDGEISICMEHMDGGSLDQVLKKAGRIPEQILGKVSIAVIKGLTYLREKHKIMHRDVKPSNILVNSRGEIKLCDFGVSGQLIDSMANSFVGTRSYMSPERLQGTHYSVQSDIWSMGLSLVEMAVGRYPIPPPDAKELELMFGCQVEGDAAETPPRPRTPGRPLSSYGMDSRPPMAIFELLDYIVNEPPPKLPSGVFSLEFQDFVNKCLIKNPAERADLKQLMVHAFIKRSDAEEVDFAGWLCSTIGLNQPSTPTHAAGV

`CCN1CCN(Cc2ccc(NC(=O)c3ccc(C)c(Oc4ccnc5[nH]ccc45)c3)cc2C(F)(F)F)CC1` was tested. Which inhibition [1] did it give?
The inhibition was greater than 98%.

And the inhibition [2]?
The inhibition was -4.4%.

And the inhibition [3]?
Its inhibition is 34.8%.

And the inhibition [4]?
The inhibition was -8.8%.

What about the inhibition [5] of the same compound?
Its inhibition is -2.4%.

And the inhibition [6]?
The inhibition was 1.1%.

And the inhibition [7]?
The inhibition was 72.6%.

What about the inhibition [8] of the same compound?
The inhibition was 12%.

And the inhibition [9]?
The inhibition was 14.4%.

And the inhibition [10]?
The inhibition was 96.8%.

And the inhibition [11]?
Its inhibition is 6.8%.

And the inhibition [12]?
The inhibition was 3.6%.

What about the inhibition [13] of the same compound?
The inhibition was -3%.

And the inhibition [14]?
Its inhibition is 62%.

And the inhibition [15]?
Its inhibition is -3.5%.

How did the inhibition [1] turn out when `CCN1CCN(Cc2ccc(NC(=O)c3ccc(C)c(/C=C/c4cnc5[nH]ccc5c4OC)c3)cc2C(F)(F)F)CC1` was run?
The inhibition was greater than 98%.

And the inhibition [2]?
Its inhibition is -8.8%.

What about the inhibition [3] of the same compound?
The inhibition was 3.9%.

And the inhibition [4]?
The inhibition was 0.4%.

What about the inhibition [5] of the same compound?
The inhibition was -3.8%.

And the inhibition [6]?
The inhibition was -6.1%.

What about the inhibition [7] of the same compound?
Its inhibition is 32.1%.

What about the inhibition [8] of the same compound?
The inhibition was 0.7%.

What about the inhibition [9] of the same compound?
The inhibition was -4.5%.

And the inhibition [10]?
Its inhibition is 74%.

And the inhibition [11]?
The inhibition was 14%.

What about the inhibition [12] of the same compound?
Its inhibition is 9.6%.

What about the inhibition [13] of the same compound?
Its inhibition is 0.8%.

What about the inhibition [14] of the same compound?
The inhibition was -9.9%.

What about the inhibition [15] of the same compound?
Its inhibition is 4.4%.
